Measurements collected from several papers.
Protocols differ between the studies behind these lines.
Target: Calcium/calmodulin-dependent protein kinase type 1 (CAMK1, Homo sapiens, UniProt Q14012)

CN(CCCC(F)(F)F)c1nccc(-c2cnn3ncccc23)n1 — remaining binding (binding; 1 µM): 76%
O=C(NCCCN1CCOCC1)c1ccc(Nc2nccc(-c3cc4ccccc4s3)n2)cc1 — remaining binding (binding, competition with immobilised ligand; 1 µM): 75%
COc1cnc(Nc2cccc(S(N)(=O)=O)c2)nc1N1CCN(c2ccccc2)CC1 — remaining binding (binding, competition with immobilised ligand; 1 µM): 100%
COc1ncc2cc3ccccc3nc2c1C#N — remaining binding (cell-free assay, competition with immobilised ligand; 5 µM): 100%
C[C@@H](c1cccc(C#N)c1)n1cc(Cl)cc(C(N)=O)c1=N — remaining binding (cell-free assay, competition with immobilised ligand; 1 µM): 100%
C[C@@H]1CCN(c2nccc(-c3cnn4ncccc34)n2)C1 — remaining binding (binding; 1 µM): 87%
CN([C@@H]1CCc2c(CC(=O)O)c3ccccc3n2C1)S(=O)(=O)c1ccc(F)cc1 — remaining binding (cell-free assay, competition with immobilised ligand; 1 µM): 100%
N[C@@H]1CCN(c2nccc(-c3cnn4ncccc34)n2)C1 — remaining binding (binding; 1 µM): 100%
CC(=O)N1CCC(c2ccc(C(=O)NC(=N)N)cc2C(F)(F)F)CC1 — remaining binding (cell-free assay, competition with immobilised ligand; 1 µM): 100%
CC1CCCN1c1nccc(-c2cnn3ncccc23)n1 (centres unmarked) — remaining binding (binding; 1 µM): 98%
O=C1NC(c2ccccn2)Sc2ccccc21 (centres unmarked) — remaining binding (cell-free assay, competition with immobilised ligand; 1 µM): 91%
O=C(c1ccc(Nc2nccc(-c3cc4ccccc4s3)n2)cc1)N1CCC(N2CCCC2)CC1 — remaining binding (binding, competition with immobilised ligand; 1 µM): 71%
O=C(NCC1CCOCC1)c1n[nH]cc1NC(=O)c1c(F)cccc1F — remaining binding (binding, competition with immobilised ligand; 1 µM): 88%
CN(C)c1nccc(-c2cnn3ncccc23)n1 — remaining binding (binding; 1 µM): 100%
Cn1cc(Cl)c2c(Oc3c(F)cc(Nc4cc(Cl)nc(N)n4)cc3F)ccnc21 — remaining binding (cell-free assay, competition with immobilised ligand; 0.1 µM): 100%
C=CC(=O)N1CCC(C(=O)NCC(=O)N2CCN(c3nc(-c4cnc(N)nc4C(F)F)nc(N4CCOCC4)n3)CC2)CC1 — remaining binding (binding, competition with immobilised ligand; 1 µM): 86%
CN(C)c1ncc(F)c(-c2cnn3ncccc23)n1 — remaining binding (binding; 1 µM): 86%
C[C@@H](c1ccc(-n2cnc3c(N)ncnc32)cc1)N1CCc2nn(C)c(Cc3ccccc3)c2C1=O — remaining binding (binding, competition with immobilised ligand; 0.1 µM): 89%
O=C(NCCCN1CCOCC1)c1ccc(Nc2ncc(Cl)c(-c3ccc(Cl)s3)n2)cc1 — remaining binding (binding, competition with immobilised ligand; 1 µM): 78%
C[C@H](c1ccc(F)cc1)N(Cc1cccc(C(=O)O)c1)C(=O)c1cnc2ccccc2c1 — remaining binding (cell-free assay, competition with immobilised ligand; 1 µM): 100%
